Where “and” joins values, the source holds several entries; their conditions need not be identical. Equal values may be shown once. The campaign covered roughly 360,000 compounds. About 3,600 (1%) were called active.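 How the source made its calls: active means activation above the mean activation of all test compounds in the run plus 3 SD (cut at about 38% in these data); inactive means the rest.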 The entries come from a sample that favours actives as a whole.
Molecular target: Trace amine-associated receptor 1 (Homo sapiens) (UniProt Q96RJ0)
Sequence (Q96RJ0 whole entry, looked up): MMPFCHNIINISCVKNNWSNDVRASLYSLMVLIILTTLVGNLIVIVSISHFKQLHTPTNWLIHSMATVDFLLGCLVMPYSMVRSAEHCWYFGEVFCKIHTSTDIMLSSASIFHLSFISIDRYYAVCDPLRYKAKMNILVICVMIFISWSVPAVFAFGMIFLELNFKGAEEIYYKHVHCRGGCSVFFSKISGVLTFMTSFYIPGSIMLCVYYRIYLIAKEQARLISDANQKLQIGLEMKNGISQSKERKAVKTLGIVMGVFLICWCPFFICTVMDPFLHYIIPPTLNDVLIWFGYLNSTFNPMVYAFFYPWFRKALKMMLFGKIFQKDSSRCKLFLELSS
Test: human TAAR1 agonists, primary screen, Fluo-8 calcium fluorescence, CHO RD-HGA16 cells (AID 624467)
Conditions: CHO RD-HGA16 TAAR1, Fluo-8 calcium fluorescence; at 3 µM; hits give high values; vehicle wells 0%, saturating PEA agonist 100%
Method in brief: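 Benchmarks: low control DMSO, high control PEA (EC100); System: CHO RD-HGA16 cells carrying human TAAR1 plus Gα16; Detection: Fluo-8 fluorescence, 5 s baseline then 140 s kinetic read; Schedule: 17-24 h plating, Fluo-8 75 min 37 °C, 30 min RT; Read-out basis: % activation from peak over basal fluorescence ratio, DMSO-to-PEA scaled.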

| SMILES | activation |
| --- | --- |
| O=C(NCC1CCN(Cc2ccccc2Cl)CC1)Nc1cccc(Cl)c1 | 2.1% (inactive) |
| COc1ccc(C(N)c2csc(NC(=O)Nc3cccc(C(F)(F)F)c3)n2)cc1 (stereo unspecified) | 50.9% (active) |
| O=C(NCCc1ccccc1)/C(=C\c1ccc([N+](=O)[O-])cc1)NC(=O)c1ccccc1 | 50.3% (active) |
| Cc1nnc(NC(=O)Nc2ccc(Cl)c(Cl)c2)s1 | 42% (active) |
| COCCCN(C(=O)CSCc1ccc(C)cc1)c1c(N)n(Cc2ccccc2)c(=O)[nH]c1=O | 0.76% (inactive) |
| CCOc1ccc(Br)cc1S(=O)(=O)Nc1ccc(S(=O)(=O)Nc2cc(C)on2)cc1 | -0.13% (inactive) |
| Cc1cc(Br)cn2c(Cc3ccccc3C(F)(F)F)c(-c3ccc(C#N)cc3)nc12 | 0.31% (inactive) |
| O=C1NC[C@H](CCCCN2CCN(CCc3ccccc3)C(=O)C2=O)N(CC2CCCCC2)C1=O | 1.95% (inactive) |
| O=C(C1CCN(c2nnc(-n3cccc3)s2)CC1)N1CCc2ccccc2C1 | 40.9% (active) |
| COc1ccc(NC(=O)C2(C)Cc3c(-c4ccc(C(N)=O)cc4)ccnc3O2)cc1 (stereo unspecified) | 1.37% (inactive) |
| C=CCNC(=O)COC(=O)c1ccccc1C(=O)N(C)C1CCCCC1 | 5.08% (inactive) |
| CCOC(=O)c1cnc(SC)nc1Sc1ccc(Cl)cc1Cl | 9.74% (inactive) |
| C=CCN1CN(S(=O)(=O)c2ccc(OC)cc2)c2nc3ccccc3nc21 | 2.16% (inactive) |
| O=Cc1c(NCCCN2CCCC2=O)c2ccccc2[nH]c1=O | 1.42% (inactive) |
| NS(=O)(=O)c1ccc(NC(=S)NC(=O)c2cccnc2)cc1 | 0.75% (inactive) |
| Cc1ccc(S(=O)(=O)N2CCN(C(=O)CN3C(=O)NC(C)(c4ccc(Cl)cc4)C3=O)CC2)c(C)c1 (stereo unspecified) | 9.36% (inactive) |
| COC(=O)C1=C(C)N(Cc2ccccc2C(F)(F)F)C(=NCc2ccc(C(F)(F)F)cc2)NC1c1ccc(F)cc1 (stereo unspecified) | 0.73% (inactive) |
| COc1ccc(CNC(=O)COC(=O)C2=Cc3ccccc3OC2)cc1 | 43.4% (active) |
| CCOc1ccccc1NC(=S)NC(=O)CCc1ccccc1 | -1.05% (inactive) |
| O=C(NCc1ccccc1)[C@H]1CCCN1C(=O)[C@H]1CCCN1C(=O)c1cc(F)cc(F)c1 | -0.16% (inactive) |
| O=C(NS(=O)(=O)c1cccs1)[C@H]1O[C@@H](n2ccc(=O)[nH]c2=O)[C@H](O)[C@@H]1O | 0.38% (inactive) |
| COc1ccc(C)cc1NC(=S)N1CCOCC1 | 0.86% (inactive) |
| C=CCNC(=O)COC(=O)CNC(=O)c1cc(Cl)cc([N+](=O)[O-])c1 | -0.52% (inactive) |

| SMILES | activation |
| --- | --- |
| O=[N+]([O-])c1cc(S(=O)(=O)NCCc2ccccn2)ccc1Cl | 68.6% (active) |
| CN(c1ccccc1)S(=O)(=O)c1ccc(C(=O)NCc2cccnc2)cc1 | 3.27% (inactive) |
| Cc1nc(-c2ccc(Cl)cc2)sc1C1(C)CC(c2ccccc2F)=NO1 (stereo unspecified) | -1.12% (inactive) |
| COc1cc(NC(=O)c2cncc(-c3ccc(C#N)cc3)c2)cc(C(=O)Nc2cccc(C(F)(F)F)c2)c1 | 7.65% (inactive) and 3.81% (inactive) |
| Cc1nc2ccccc2n1CC(=O)N/N=C/c1cccs1 | 41% (active) |
| CC1(C)OC(=O)C2=C(CC(CCc3ccccc3)OC2c2ccc(Cl)cc2)O1 (stereo unspecified) | -0.49% (inactive) |
| Cc1cc(N2CCOCC2)nc2ccc(NC(=S)N3CCN(Cc4ccccc4)CC3)cc12 | 7.44% (inactive) |
| CC(C)(C)NC(=O)NC(=O)COC(=O)Cc1ccc(Cl)cc1Cl | -2.34% (inactive) |
| COc1ccc(C(CC(=O)N2CCN(c3ccccc3)CC2)c2c(O)cc(OC)cc2OC)cc1 (stereo unspecified) | 2.38% (inactive) |
| CC(C)(C)n1ncc2c(=O)n(Cc3ccc(Cl)cc3)cnc21 | 11.1% (inactive) |
| COc1ccc(CC(=O)Nc2sc(Cc3ccccc3)c(C)c2C(N)=O)cc1 | 3.38% (inactive) |
| O=C(COC(=O)c1ccc(F)cc1)NCC1COc2ccccc2O1 (stereo unspecified) | 0.46% (inactive) |
| CCc1ccc(NC(=O)N2CCc3ccccc3C2)cc1 | 31% (inactive) |
| COC(=O)Cc1nnn2c1[C@H](C)[C@H](c1ccccc1Br)OCC2 | 2.69% (inactive) |
| COc1ccc(C2=CN(Cc3ccccc3)C(c3ccc(OC)cc3)CC2=O)cc1 (stereo unspecified) | -1.8% (inactive) |
| CC[C@H](C)[C@H]1CNC(=O)C(=O)N1CC1CCN(CCc2ccc(OC)c(OC)c2)CC1 | -0.17% (inactive) |
| CSc1ccc(NC(=O)N2CC(C)OC(C)C2)cc1 (stereo unspecified) | 6.32% (inactive) |
| CCCN1CNC(=S)N(CCc2ccccc2)C1 | 4.93% (inactive) |
| Cc1ccc(C2NC(C(=O)O)CS2)cc1 (stereo unspecified) | 6.54% (inactive) |
| NC(=O)COc1ccc(/C=N/NC(=O)C2CCCN2S(=O)(=O)c2ccc(Cl)cc2)cc1 (stereo unspecified) | 5.15% (inactive) |
| CC(C)N(Cc1ccccc1)C(=O)COC(=O)c1ccccc1SCC(=O)N1CCCC1 | 15.6% (inactive) |
| O=C(Nc1ccncc1)Nc1ccc(F)cc1 | 78.9% (active) |
| COC(=O)[C@]12C[C@H](CC(=O)NCCC(C)C)C(=O)N(CCc3ccc(OC)c(OC)c3)C1=C[C@H](C(C)(C)C)O[C@@H]2C | -1.91% (inactive) |

| SMILES | activation |
| --- | --- |
| CCN(CC)C(=O)CCC(=O)Nc1ccc(C(=O)OC)cc1 | 4.26% (inactive) |
| Cc1ccnc(NC(=O)C(C)N2C(=O)c3ccccc3C2=O)c1 (stereo unspecified) | 2.11% (inactive) |
| COC(=O)[C@H](Cc1ccccc1)NC(=O)N1CC(C)OC(C)C1 (stereo partly specified) | -0.71% (inactive) |
| O=C(COC(=O)CCc1c[nH]c2ccccc12)Nc1cccc(Cl)c1 | 3.56% (inactive) |
| CC(C)CCNC(=O)Cn1c(=O)oc2cc(S(=O)(=O)N3CC(C)CC(C)C3)ccc21 (stereo unspecified) | 4.15% (inactive) |
| O=C(NN=Cc1ccccc1O)NN=Cc1ccccc1O | 43.2% (active) |
| CCOC(=O)CC1(NC(=O)c2cc(COc3cncc(Cl)c3)on2)CCCCC1 | 4.12% (inactive) |
| C[C@@H]1CN([C@@H](C)CO)S(=O)(=O)c2ccc(C#Cc3cccc(F)c3)cc2O[C@H]1CN(C)S(=O)(=O)c1cn(C)cn1 | 20.9% (inactive) |
| O=C1CCC/C=C/C[C@@H](CC(=O)N(CCO)Cc2ccccc2)C(=O)NC[C@H](c2ccccc2)O1 | 5.38% (inactive) |
| CCCc1nnc(SCC(=O)N2C(C)CCCC2C)n1CC (stereo unspecified) | 7.54% (inactive) |
| O=C(Cn1nnc(-c2ccccc2)n1)N/N=C/c1ccc(-c2ccc(Cl)cc2)o1 | -0.07% (inactive) |
| CCC1CCCCN1C(=S)NC(=O)c1ccco1 (stereo unspecified) | 4.61% (inactive) |
| CC(C)C[C@H](NC(=O)CC1CCCC1)C(=O)N1CCC[C@H]1C(=O)NCc1ccccc1 | 1.37% (inactive) |
| COc1ccc(OC)c(NC(=O)c2ccc3c(c2)CCN3S(C)(=O)=O)c1 | 2.63% (inactive) |
| COc1cc(/C=N\NC(=O)c2nonc2N)c(OC)cc1Br | 1.69% (inactive) |
| Cc1c(C(=O)NCc2ccc(C#N)cc2)sc(=O)n1Cc1ccc(C(=O)N(C)C)cc1 | 2.3% (inactive) |
| CC1CCc2sc(C(=O)N/N=C/C3CCCCC3)cc2C1 (stereo unspecified) | 5.23% (inactive) |
| Cc1cccc(NC(=O)CN2C(=O)CNC2=O)c1 | 6.24% (inactive) |
| COC(=O)C1=C(C)N(Cc2ccc(F)cc2)C(=S)NC1c1cccc(Cl)c1 (stereo unspecified) | -0.89% (inactive) |
| NC(=O)C1=C[C@@H](c2csc3ccccc23)C[C@@H](OCc2ccc(CO)cc2)O1 | 22.2% (inactive) |
| O=C(NCCc1ccc(Cl)cc1)C1CCCN1C(=O)NCc1ccccc1 (stereo unspecified) | -0.77% (inactive) |
| Nc1ccn([C@@H]2O[C@H](C(=O)N[C@H]3CCCCNC3=O)[C@@H](O)[C@H]2O)c(=O)n1 | -0.44% (inactive) |
| O=C(Nc1cccc(-c2cccc(Cl)c2)c1)C1CCN(C2CCC2)CC1 | 45.3% (active) |

| SMILES | activation |
| --- | --- |
| O=C(NCC1(N2CCCCC2)CCCCC1)c1cccc(S(=O)(=O)Nc2ccccc2Cl)c1 | -0.1% (inactive) |
| Cc1nc(C(=O)NCc2ccccc2)sc1C1(C)CC(c2cccnc2)=NO1 (stereo unspecified) | 57.5% (active) |
| Nc1ncnc2c1ncn2[C@@H]1O[C@H](C(=O)N[C@@H](CCc2ccccc2)C(=O)N2CCCN(Cc3cccs3)CC2)[C@@H](O)[C@H]1O | -0.59% (inactive) |
| c1ccc2c(c1)C(=NC1CCCCC1)NC2=NC1CCCCC1 | 83.2% (active) |
| C[C@H](NC(=O)c1ccccc1)C(=O)OCC(=O)c1c[nH]c2ccccc12 | 70% (active) |
| CCOc1ccc(Br)cc1S(=O)(=O)N1CCC(C(=O)O)CC1 | -0.19% (inactive) |
| Cc1nc2c(OCc3ccc(Cl)cc3)cccn2c1N(C)Cc1cccs1 | 0.87% (inactive) |
| S=C(Nc1cccc(Br)c1)N1CCn2cccc2C1c1cccnc1 (stereo unspecified) | 11.1% (inactive) |
| Cc1cc(N2CCN(C(=O)OC(C)(C)C)C[C@H]2C)ccc1N1CCN(Cc2ccccc2)[C@H](C)C1 | 0.58% (inactive) |
| COc1ccc(CNCCCn2cnc3c(OCc4ccccc4)ncnc32)cc1 | 2.67% (inactive) |
| O=C(/C=C(O)/C=C/c1ccc(O)cc1)/C=C/c1ccc(O)cc1 | 63.8% (active) |
| COc1cccc(CNc2nc(NCc3ccccc3OC)nc3ccsc23)c1 | 3.04% (inactive) |
| Cc1cc(OCCCC(=O)NCCN2C(=O)S/C(=C\c3cccnc3)C2=O)ccc1Cl | 16.7% (inactive) |
| Nc1nc2c(ncn2[C@@H]2O[C@H](C(=O)N[C@@H](Cc3ccccc3)C(=O)NCc3ccccc3)[C@@H](O)[C@H]2O)c(=O)[nH]1 | 5.02% (inactive) |
| O=S(=O)(NCCc1ccccc1)c1ccccc1 | 15.9% (inactive) |
| CC(C)(C)NCc1cc(Br)ccc1OC1CCCC1 | 1.46% (inactive) |
| O=C(CO/N=C/c1ccccc1O)NNC(=O)c1ccccc1Cl | 8.86% (inactive) |
| CCCc1ccc(OCC(=O)NNC(=S)NC(=O)c2ccco2)cc1 | 83.4% (active) |
| COc1ccc(CNS(=O)(=O)c2cc(Br)ccc2Br)cc1 | 3.49% (inactive) |
| Cc1cc(C)c2cc(C#N)c(N3CCNCC3)nc2c1 | 69.6% (active) |
| Cc1cccc(C)c1-n1c(C)cc(/C=C2\C(=O)NN(c3ccccc3)C2=O)c1C | 38.3% (active) |
| Cc1ccc(NC(=O)CN2CCc3ccccc3C2)cc1C | 9.67% (inactive) |

From PubChem BioAssay AID624467 (The Scripps Research Institute Molecular Screening Center, 2012)
